Experimental data of several laboratories.
Lines come from different studies, so protocols differ.
Target: Ephrin type-A receptor 3 (EPHA3, Homo sapiens, UniProt P29320)
One construct used (P29320 1-983): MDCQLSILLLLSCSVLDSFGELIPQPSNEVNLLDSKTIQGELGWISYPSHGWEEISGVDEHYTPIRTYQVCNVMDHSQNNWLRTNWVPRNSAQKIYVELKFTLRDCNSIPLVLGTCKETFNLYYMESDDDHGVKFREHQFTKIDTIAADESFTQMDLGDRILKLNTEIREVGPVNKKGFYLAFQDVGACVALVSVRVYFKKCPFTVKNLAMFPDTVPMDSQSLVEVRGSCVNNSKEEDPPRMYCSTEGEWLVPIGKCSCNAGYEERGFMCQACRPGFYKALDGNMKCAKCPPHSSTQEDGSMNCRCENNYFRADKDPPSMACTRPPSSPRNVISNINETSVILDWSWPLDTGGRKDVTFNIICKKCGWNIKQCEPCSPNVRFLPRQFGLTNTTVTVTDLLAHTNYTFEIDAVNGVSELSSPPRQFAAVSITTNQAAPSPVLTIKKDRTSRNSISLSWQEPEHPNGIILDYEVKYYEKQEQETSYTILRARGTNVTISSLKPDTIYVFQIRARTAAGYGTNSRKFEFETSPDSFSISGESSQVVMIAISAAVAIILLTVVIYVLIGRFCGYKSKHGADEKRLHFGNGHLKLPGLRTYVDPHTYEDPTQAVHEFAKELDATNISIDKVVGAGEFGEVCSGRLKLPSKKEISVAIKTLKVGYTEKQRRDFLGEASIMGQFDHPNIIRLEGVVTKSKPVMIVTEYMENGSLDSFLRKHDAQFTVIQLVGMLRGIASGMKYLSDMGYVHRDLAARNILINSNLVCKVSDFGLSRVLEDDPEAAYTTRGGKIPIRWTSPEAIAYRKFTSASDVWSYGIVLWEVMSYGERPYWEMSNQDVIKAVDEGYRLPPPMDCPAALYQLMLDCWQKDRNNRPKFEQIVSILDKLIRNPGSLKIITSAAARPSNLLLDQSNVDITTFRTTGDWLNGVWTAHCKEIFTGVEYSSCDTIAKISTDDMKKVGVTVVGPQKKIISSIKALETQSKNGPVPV

SMILES	observed	action	technique	concentration	measurement	value
COc1ccc2c(c1)O[C@@H](c1ccc(OC)c(OC)c1)C[C@H]2NC(=O)C1(c2ccc3c(c2)OC(F)(F)O3)CC1	cell-free assay		competition with immobilised ligand	1 µM	remaining binding	91%
C#Cc1cccc(Nc2ncnc3cc(OCCOC)c(OCCOC)cc23)c1	cell-free assay			0.5 µM	remaining signal	93.2%
CN(c1nccc(-c2cnn3ncccc23)n1)C1CC1	binding			1 µM	remaining binding	100%
Cc1cnc(NC2CCOCC2)nc1-n1cnc(C(=O)NC(CN)c2cc(F)cc(Cl)c2)c1 (stereo not drawn)	enzyme activity	inhibitor	radiometric	1 µM	remaining activity	123%
N#CCCc1ccc2c(c1)-c1[nH]c3ccc([N+](=O)[O-])cc3c1CC(=O)N2	cell-free assay			0.5 µM	remaining signal	93.9%
Cc1ccc(Nc2nccc(N(C)c3ccc4c(C)n(C)nc4c3)n2)cc1S(N)(=O)=O	enzyme activity	inhibitor		0.3 µM	inhibition	2%
CC/C(=N\NC(=O)NCc1cccc(O)c1)c1ccc(O)c(C)c1O	enzyme activity	inhibitor		0.1 µM	inhibition	0.6%
O=C(O)[C@@H]1[C@@H](Cn2nnc3ccccc3c2=O)CC[C@H]1C(=O)c1ccc(OCCC2CCOCC2)cc1	cell-free assay		competition with immobilised ligand	1 µM	remaining binding	100%
CCN(CC)CCNC(=O)c1c(C)[nH]c(/C=C2\C(=O)Nc3ccc(F)cc32)c1C	cell-free assay			0.5 µM	remaining signal	84%
Nc1ncnc2occ(-c3ccc(NC(=O)Nc4cc(C(F)(F)F)ccc4F)cc3)c12	cell-free assay			20 µM	remaining signal	16%
O=C(NCCCC1CCCCC1)c1ccc(CNC(=O)c2cnn(-c3ccccc3)c2C(F)(F)F)cc1	cell-free assay		competition with immobilised ligand	0.1 µM	remaining binding	91%
Cc1ccc(NC(=O)c2ccc(C)c(C(F)(F)F)c2)cc1C#Cc1nn(C2CCC(O)CC2)c2ncnc(N)c12 (stereo not drawn)	cell-free assay			10 µM	remaining signal	3%
N#CC1(c2ccccn2)CCN(Cc2cc(C(=O)N3CCCC3)c(=O)n3ccccc23)CC1	cell-free assay		competition with immobilised ligand	1 µM	remaining binding	100%
O=C(Nc1cnn(-c2csc(C(=O)NC3COC3)c2)c1)Nc1c(F)cccc1Cl	enzyme activity	inhibitor		5 µM	remaining activity	96.1%
COc1cc(Cl)c(C(=O)N[C@@H](CN[C@H]2CC[C@@H](N)CC2)Cc2ccc(C#N)cc2)cc1-c1ccc(CN[C@H](C)c2ccc(C)cc2)o1	enzyme activity	inhibitor		1 µM	remaining activity	69%
CC(C)(C)c1nc2c(s1)c1nc(N)ncc1c1ccc(NS(=O)(=O)c3c(F)cccc3F)c(F)c12	enzyme activity	inhibitor	radiometric	1 µM	remaining activity	92%
CS(=O)(=O)CCNCc1ccc(-c2ccc3ncnc(Nc4ccc(OCc5cccc(F)c5)c(Cl)c4)c3c2)o1	cell-free assay			0.5 µM	remaining signal	98.2%
Cc1cc(NC(=O)c2cccc3cc(-c4cccc5[nH]nc(N)c45)ccc23)ccc1F	enzyme activity	inhibitor		0.1 µM	activity vs control	103%
CNC(=O)Nc1ccc2c(c1)CC[C@@]21OC(=O)N(CC(=O)N(Cc2ccc(F)cc2)[C@@H](C)C(F)(F)F)C1=O	cell-free assay		competition with immobilised ligand	1 µM	remaining binding	100%
CN(C)C1CCN(CC#Cc2nn(C3CCCC3)c3nc(NCc4ccccc4)ncc23)C1 (stereo not drawn)	enzyme activity	inhibitor	FRET	1 µM	inhibition	-9%
CO[C@@H](C)c1c(Nc2ccc([C@@H](N(C)C(=O)C3CCS(=O)(=O)CC3)C(F)(F)F)cc2)cnc2cc(Cl)nn12	cell-free assay		competition with immobilised ligand	1 µM	remaining binding	90%
CNC(=O)c1cc(Oc2ccc(NC(=O)Nc3ccc(Cl)c(C(F)(F)F)c3)cc2)ccn1	enzyme activity	inhibitor		0.3 µM	inhibition	11%
COc1cccc(CNC(=O)c2nc3scc(COCc4ccc(C(=O)O)cc4)c3c(=O)[nH]2)c1	cell-free assay		competition with immobilised ligand	1 µM	remaining binding	91.3%
Cc1ccc(C(=O)Nc2ccc(CN3CCN(C)CC3)c(C(F)(F)F)c2)cc1C#Cc1cnc2cccnn12	cell-free assay			23.5 nM	remaining signal	7.3%
